The star is where a group is joined. Cbz = O=C(OCc1ccccc1)*; CH2F = FC*
How the values were obtained:
[1] = target: T1, RARα (Homo sapiens, UniProt P10276); conditions: binding affinities of synthetic retinoids; cited from earlier work
T1 sequence (P10276 183-417 limits assumed): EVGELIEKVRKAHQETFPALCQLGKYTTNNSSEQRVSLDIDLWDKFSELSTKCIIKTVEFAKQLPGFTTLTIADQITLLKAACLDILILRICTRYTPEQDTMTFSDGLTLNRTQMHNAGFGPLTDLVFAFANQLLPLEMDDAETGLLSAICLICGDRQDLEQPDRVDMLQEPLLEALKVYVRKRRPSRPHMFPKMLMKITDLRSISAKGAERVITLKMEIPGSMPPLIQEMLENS

[2] = target: T2, RARγ (Homo sapiens, UniProt P13631); conditions: binding affinities of synthetic retinoids; cited from earlier work
T2 sequence (P13631 185-419 limits assumed): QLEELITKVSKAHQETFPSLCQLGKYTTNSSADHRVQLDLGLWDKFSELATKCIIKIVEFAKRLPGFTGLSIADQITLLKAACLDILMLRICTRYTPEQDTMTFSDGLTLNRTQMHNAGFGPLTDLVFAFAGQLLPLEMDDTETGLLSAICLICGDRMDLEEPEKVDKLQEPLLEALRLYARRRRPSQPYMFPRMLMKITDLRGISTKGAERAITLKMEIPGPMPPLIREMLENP

[3] = system: LNCaP cells; test: Colony forming efficiency, LNCaP; assay type: cell-based, human; conditions: Figure 4A
Procedure, shortened: (§1)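 Serum-free adapted cells were trypsinized (0.25% trypsin in PBS, 5 min, 37°C) into single-cell suspensions; suspensions under 90% trypan-blue-viable were discarded. 1000 cells per 65-mm dish were grown 21 days at 37°C, 5% CO2, in RPMI 1640 plus ITS+1 with test compound, refreshed every 5 days. Colonies were fixed in 1% formaldehyde and stained with methylene blue. CFE = colonies/cells inoculated × 100.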

[4] = target: T3, RARβ (Homo sapiens, UniProt P10826); conditions: binding affinities of synthetic retinoids; cited from earlier work
T3 sequence (P10826 183-417 limits assumed): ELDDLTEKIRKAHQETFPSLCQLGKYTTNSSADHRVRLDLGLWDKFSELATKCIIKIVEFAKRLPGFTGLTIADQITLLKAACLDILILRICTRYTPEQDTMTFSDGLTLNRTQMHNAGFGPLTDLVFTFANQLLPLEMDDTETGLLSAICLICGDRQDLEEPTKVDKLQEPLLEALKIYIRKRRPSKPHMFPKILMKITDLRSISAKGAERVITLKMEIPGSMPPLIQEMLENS

[5] = system: LNCaP cells; conditions: previous data; cited from earlier work
[6] = system: LNCaP cells; test: Cell cycle analysis; assay type: cell-based, human; conditions: 10^−6 M; for proportion of cells sub‐G0/G1: 48‐hour timepoint
Procedure, shortened: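 Serum-free adapted LNCaP cells treated with test compound over a time course to 48 h. Harvested cells stained with propidium iodide and analysed by flow cytometry. Phases were assigned by DNA content: 2n is G1, 4n is G2/M, and between 2n and 4n is S. Cells below 2n (sub-G1) were scored as apoptotic. Results are percentages of cells per phase.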

[7] = system: LNCaP cells; test: TUNEL assay of apoptosis; assay type: cell-based, human; conditions: for proportion of apoptotic cells (TUNEL): 10^−6 M, 60 hours post‐treatment
Procedure, shortened: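 Serum-free adapted LNCaP cells (5 × 10^5 per 75 cm2 flask) were treated with 10−6 M test compound or vehicle over a time course. Z-VAD-FMK (50 μM) was added 1 h before compound where indicated. Adherent plus floating cells were cytospun and stained by TdT fluorescein in situ labelling. Positive cells were counted per 500 cells in five fields, on three slides per sample; results are % apoptotic cells.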

[8] = system: DU145 cells; test: Colony forming efficiency, DU145; assay type: cell-based, human; conditions: DU145, Figure 4A
Procedure, shortened: as §1

[9] = system: PC‐3 cells; test: Colony forming efficiency, PC‐3; assay type: cell-based, human; conditions: PC‐3, Figure 4A
Procedure, shortened: as §1

[10] = system: LNCaP cells; test: Cell growth; assay type: cell-based, human
[11] = system: LNCaP cells; test: Adipogenic differentiation; assay type: cell-based, human
[12] = system: LNCaP cells; test: Metabolic activity; assay type: cell-based, human; conditions: concentrations of 10^−6 M and above
Procedure, shortened: (§2)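 Serum-free adapted LNCaP, PC-3, DU145 or RWPE-1 cells were seeded at 400 cells/well in RPMI-1640 plus ITS+1. Test compound was added at seeding and again at day 2 by medium change. Viability was read at day 5 as intracellular ATP by luminescence (ViaLight HS). Results are % viable cells relative to vehicle control; at least three experiments in triplicate, mean ± SD.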

[13] = system: DU145 cells; test: Metabolic activity; assay type: cell-based, human; conditions: DU145, concentrations of 10^−6 M and above
Procedure, shortened: as §2

[14] = system: RWPE‐1 cells; test: Metabolic activity; assay type: cell-based, human; conditions: non‐tumorigenic RWPE‐1 compared with PC cell lines
Procedure, shortened: as §2

[15] = system: caspase‐9; test: Fluorometric caspase‐9 activity in LNCaP lysates; assay type: cell-based, human; conditions: 10^−6 M
Procedure, shortened: (§3)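 Serum-free adapted LNCaP cells were treated with 10−6 M test compound, with pan-caspase inhibitor and etoposide arms as indicated. Lysate was mixed with an equal volume of 20 mM HEPES pH 7.5, 10% glycerol, 2 mM DTT containing 50 μM substrate: DEVD-AFC (caspase-3), IETD-AFC (caspase-8) or LEHD-AFC (caspase-9). Background wells lacked lysate. Fluorescence was read at 400 nm excitation/508 nm emission, expressed as fold over control.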

[16] = system: caspase‐3; test: Fluorometric caspase‐3 activity in LNCaP lysates; assay type: cell-based, human; conditions: 10^−6 M
Procedure, shortened: as §3

[17] = system: LNCaP cells; test: Agarose gel electrophoresis of DNA; assay type: cell-based, human; conditions: time course
[18] = system: PC‐3 cells; test: Metabolic activity; assay type: cell-based, human; conditions: PC‐3, concentrations of 10^−6 M and above
Procedure, shortened: as §2

[19] = system: caspase‐8; test: Fluorometric caspase‐8 activity in LNCaP lysates; assay type: cell-based, human; conditions: 10^−6 M
Procedure, shortened: as §3

[20] = system: PC‐3 cells; test: Cell growth; assay type: cell-based, human
[21] = system: DU145 cells; test: Cell growth; assay type: cell-based, human

Compound | ED50 RARα [1] | ED50 RARγ [2] | colony forming efficiency (CFE), antagonists [3] | ED50 RARβ [4] | proportion of apoptotic cells (TUNEL) [7] | colony forming efficiency (CFE), antagonists [8] | colony forming efficiency (CFE), antagonists [9] | also measured
CCc1ccc(C2=CC(C)(C)Sc3ccc(C#Cc4ccc(C(=O)O)cc4)cc32)cc1 [AGN194310, 4‐[[4‐(4‐Ethylphenyl)‐2,2‐dimethyl‐(2H)‐thiochromen‐6‐yl]‐ethynyl]‐benzoic acid] | 4.3 nM | 2 nM | diminished the CFE | 5 nM | 35% | diminished the CFE | diminished the CFE | colony formation [5]: inhibited colony formation; proportion of cells in G1 phase [6]: gradually increased; proportion of cells in S‐phase [6]: fall; proportion of cells sub‐G0/G1 [6]: ~60%
CC1(C)CCC(C)(C)c2c1cc(C(=O)Nc1cc(F)c(C(=O)O)c(F)c1)c(O)c2Cl [AGN195183, 4‐(4‐Chloro‐3‐hydroxy‐5,5,8,8‐tetramethyl‐5,6,7,8‐tetrahydronaphthalene‐2‐carboxamido)‐2,6‐difluorobenzoic acid] | 20.1 nM | >5000 nM |  | >5000 nM |  |  |  | 
CCOc1c(Br)cc(C(=O)Nc2ccc(C(=O)O)cc2)cc1C(=O)c1ccc(C)cc1 [AGN196996, 4‐(3‐Bromo‐4‐ethoxy‐5‐(4‐methylbenzoyl)benzamido)benzoic acid] | 3.9 nM | >10 000 nM | neither ATRA, nor the RARα‐selective antagonist AGN196996 (Figure 1, S1C, S1F and Table 1) proved as effective AGN205728 or AGN194310 | 4036 nM | little evidence of induction of apoptosis | neither ATRA, nor the RARα‐selective antagonist AGN196996 (Figure 1, S1C, S1F and Table 1) proved as effective AGN205728 or AGN194310 | neither ATRA, nor the RARα‐selective antagonist AGN196996 (Figure 1, S1C, S1F and Table 1) proved as effective AGN205728 or AGN194310 | effect of co‐treatment on AGN195183‐mediated growth inhibition ([10]; 4 days, AGN196996 10^−8 M with AGN195183 10^−8 M): abolished AGN195183‐mediated growth inhibition; effect of co‐treatment with ATRA on proliferation ([10]; 4 days, AGN196996 10^−8 M with ATRA 10^−8 M): promoted proliferation of LNCaP cells
CC1(C)CCC(C)(C)c2cc(/C(=N\O)c3cc4cc(C(=O)O)ccc4[nH]3)ccc21 [AGN205327, 2‐[(E)‐N‐Hydroxy‐C‐(5,5,8,8‐tetramethyl‐6,7‐dihydronaphthalen‐2‐yl)carbonimidoyl]‐1H‐indole‐5‐carboxylic acid] | 3766.0 nM | 32 nM |  | 734 nM |  |  |  | effect on ciglitazone‐induced adipogenesis ([11]; AGN205327 added later than 48 hours post‐induction): failed to have any effect; inhibition of ciglitazone‐induced adipogenic differentiation ([11]; ciglitazone (10^−7 M), AGN205327 10^−7 M given between 48 hours pre‐ and post‐addition of ciglitazone): ≤ 70%
Cc1ccc(C2=CCC(C)(C)c3cc(C(/C=C/c4ccc(C(=O)O)cc4)=N/O)ccc32)cc1 [AGN205728, 4‐[(E,3E)‐3‐[8,8‐Dimethyl‐5‐(4‐methylphenyl)‐7H‐naphthalen‐2‐yl]‐3‐hydroxyiminoprop‐1‐enyl]benzoic acid] | 2400.0 nM | 3 nM | diminished the CFE | 4248 nM | 40% | diminished the CFE | diminished the CFE | metabolic activity [12]: abolishing metabolic activity; metabolic activity [13]: abolishing metabolic activity; response of metabolic activity [14]: significantly diminished response; activation of caspase‐9 [15]: failed to activate; activation of caspase‐3 [16]: failed to activate; proportion of cells in G1 phase [6]: gradually increased; proportion of cells in S‐phase [6]: fall; proportion of cells sub‐G0/G1 [6]: ~40%; DNA fragmentation pattern [17]: discrete laddering pattern that is typical of cells undergoing apoptosis; metabolic activity [18]: abolishing metabolic activity; activation of caspase‐8 [19]: failed to activate
CC1=C(/C=C/C(C)=C/C=C/C(C)=C/C(=O)O)C(C)(C)CCC1 [ATRA, All‐trans‐retinoic acid] |  |  |  |  |  |  |  | effect on cell growth ([20]; PC‐3, 10^−8 M and above): progressively diminished cell growth; increase in cell numbers ([20]; PC‐3, 5 days, 10^−11‐10^−9 M): up to 1.5 fold; effect on cell growth ([21]; DU145, 10^−8 M and above): progressively diminished cell growth; increase in cell numbers ([21]; DU145, 5 days, 10^−11‐10^−9 M): up to 1.5 fold; effect on cell growth ([10]; 10^−8 M and above): progressively diminished cell growth; increase in cell numbers ([10]; 5 days, 10^−11‐10^−9 M): up to 1.5 fold
O=C(Nc1ccccc1)c1cc([N+](=O)[O-])ccc1Cl [GW9662] |  |  |  |  |  |  |  | inhibition of accumulation of lipid droplets ([11]; differentiation medium, day 14, AGN205327 10^−7 M, GW9662 10^−5 M): of a similar order
Cbz-Val-Ala-Asp-CH2F [reference compound] |  |  |  |  |  |  |  | effect of pre‐treatment on AGN205728‐induced apoptosis (TUNEL) ([7]; Z‐VAD‐FMK 5 × 10^−5 M, AGN205728 10^−6 M): failed to diminish induction of apoptosis by AGN205728
